Key:
Leishmania donovani [1] = experiment: Antileishmanial activity against Leishmania donovani LV9 promastigotes after 96 hrs by MTT assay; assay type: functional, organism-based; details: LV9, 96 h
Summary of the method: (§1)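 Promastigotes recovered from liquid-nitrogen cryopreservation were exposed to compounds for 96 h. Parasite viability was read by MTT.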

Leishmania infantum [2] = experiment: Antileishmanial activity against Leishmania infantum D.SCH promastigotes after 96 hrs by MTT assay; assay type: functional, organism-based; summary of the method: as §1
Leishmania major = experiment: Antileishmanial activity against Leishmania major LV39 promastigotes after 96 hrs by MTT assay; assay type: functional, organism-based; details: LV39, 96 h; summary of the method: as §1
Leishmania donovani [3] = experiment: Antileishmanial activity against Leishmania donovani LV9 amastigotes infected in mouse RAW 264.7 cells after 72 hrs by MTT assay; assay type: functional, organism-based
Summary of the method: (§2)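 RAW 264.7 macrophages infected in vitro with stationary-phase promastigotes, seeded at 1 × 10^5 cells per well in RPMI with 10% fetal calf serum and held 24 h at 37 °C for amastigote transformation. Compounds added, duplicate wells, 72 h at 37 °C. Cells lysed with 0.008% SDS, then post-lysis medium added and plates held 3-4 days at 25 °C. Recovered promastigotes quantified by MTT.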

Leishmania infantum [4] = experiment: Antileishmanial activity against Leishmania infantum D.SCH amastigotes infected in mouse RAW 264.7 cells after 72 hrs by MTT assay; assay type: functional, organism-based; summary of the method: as §2
RAW264.7 = experiment: Cytotoxicity against mouse macrophage RAW264.7 cells after 48 hrs by MTT assay; assay type: cell-based; details: RAW264.7, 48 h
Summary of the method: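 Noninfected RAW 264.7 cells were run in parallel with the intracellular amastigote assay and exposed to compounds for 48 h. Viable cells were quantified by MTT.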

Plasmodium falciparum = experiment: Antiplasmodial activity against chloroquine-sensitive Plasmodium falciparum 3D7 after 48 hrs as reduced [3H]phenylalanine uptake
[5] = Toxicity in human erythrocytes assessed as morphological changes up to 67 uM after 48 hrs by Giemsa staining; assay type: cell-based; details: erythrocyte
[6] = Toxicity in human erythrocytes assessed as morphological changes at IC50 after 48 hrs by Giemsa staining; assay type: cell-based; details: erythrocyte
[7] = Toxicity in human erythrocytes assessed as formation of echinocytes and ghost cells at 130 to 300 uM after 48 hrs by Giemsa staining; assay type: cell-based; details: erythrocyte

C/C=C/C1=C(OC)C(=O)C(OC)=C(OC)C1=O
IC50 (Leishmania donovani [1]): 97 µM | IC50 (Leishmania infantum [2]): 74 µM | IC50 (Leishmania major): 72 µM | IC50 (Leishmania donovani [3]): > 800 µM | IC50 (Leishmania infantum [4]): > 800 µM | IC50 (RAW264.7): 256 µM | IC50 (Plasmodium falciparum): > 200 µM

C/C=C/c1cc(O)c(OC)c(OC)c1
IC50 (Leishmania donovani [1]): 395 µM | IC50 (Leishmania infantum [2]): 267 µM | IC50 (Leishmania major): 372 µM | IC50 (Leishmania donovani [3]): > 800 µM | IC50 (Leishmania infantum [4]): > 800 µM | IC50 (RAW264.7): 281 µM | IC50 (Plasmodium falciparum): > 200 µM

C/C=C/c1cc(OC)c(OC)c(O)c1OC
IC50 (Leishmania donovani [1]): 232 µM | IC50 (Leishmania infantum [2]): 198 µM | IC50 (Leishmania major): 387 µM | IC50 (Leishmania donovani [3]): 589 µM | IC50 (Leishmania infantum [4]): > 800 µM | IC50 (RAW264.7): 125 µM | IC50 (Plasmodium falciparum): > 200 µM

COc1ccc([C@@H]2COc3c(ccc(O)c3CC=C(C)C)C2)c(OC)c1O
IC50 (Leishmania donovani [1]): 6.9 µM | IC50 (Leishmania infantum [2]): 9.2 µM | IC50 (Leishmania major): 7.9 µM | IC50 (Leishmania donovani [3]): 99 µM | IC50 (Leishmania infantum [4]): 109 µM | IC50 (RAW264.7): 218 µM | Activity [5]: Non-toxic | IC50 (Plasmodium falciparum): 10.3 µM

C[C@@H]1[C@H](O)[C@@H](C)/C=C/C=C/C=C/C=C/C=C/C=C/C=C/[C@H](O[C@@H]2O[C@H](C)[C@@H](O)[C@H](N)[C@@H]2O)C[C@@H]2O[C@](O)(C[C@@H](O)C[C@@H](O)[C@H](O)CC[C@@H](O)C[C@@H](O)CC(=O)O[C@H]1C)C[C@H](O)[C@H]2C(=O)O [AMPHOTERICIN B]
IC50 (Leishmania infantum [2]): 0.02 µM | IC50 (Leishmania major): 0.03 µM | IC50 (Leishmania donovani [3]): 0.04 µM | IC50 (Leishmania infantum [4]): 0.04 µM

COc1ccc([C@@H]2COc3c(ccc4c3C=CC(C)(C)O4)C2)c(OC)c1O [GLYASPERIN H]
IC50 (Leishmania donovani [1]): 25.3 µM | IC50 (Leishmania infantum [2]): 14.2 µM | IC50 (Leishmania major): 23.7 µM | IC50 (Leishmania donovani [3]): 77 µM | IC50 (Leishmania infantum [4]): 89 µM | IC50 (RAW264.7): 172 µM | Activity [6]: Non-toxic | Activity [7]: Toxic | IC50 (Plasmodium falciparum): 33.3 µM

COc1ccc([C@@H]2COc3c(ccc4occc34)C2)c(OC)c1O [SMIRANICIN]
IC50 (Leishmania donovani [1]): 22.9 µM | IC50 (Leishmania infantum [2]): 11.3 µM | IC50 (Leishmania major): 17.4 µM | IC50 (Leishmania donovani [3]): 112 µM | IC50 (Leishmania infantum [4]): 81 µM | IC50 (RAW264.7): 193 µM | Activity [6]: Non-toxic | Activity [7]: Toxic | IC50 (Plasmodium falciparum): 57.6 µM

Source: ChEMBL document CHEMBL1137812, “Leishmanicidal and antiplasmodial activity of constituents of Smirnowia iranica” (J Nat Prod, 2002)
